Measured values published in ChEMBL document CHEMBL1137338, “Effects of substitution on 9-(3-bromo-4-fluorophenyl)-5,9-dihydro-3H,4H-2,6-dioxa-4- azacyclopenta[b]naphthalene-1,8-dione, a dihydropyridine ATP-sensitive potassium channel opener” (J Med Chem, 2006).

How the values were obtained:
[1] = biological target: T1, Sulfonylurea receptor 2, Kir6.2 (Homo sapiens, UniProt O60706+Q14654); assay: Activity against pig bladder KATP channel opening assessed as ability to relax spontaneous bladder contraction; type: functional, Sus scrofa; settings: target entry is the homologue from another species
T1 sequence (Q14654 whole entry): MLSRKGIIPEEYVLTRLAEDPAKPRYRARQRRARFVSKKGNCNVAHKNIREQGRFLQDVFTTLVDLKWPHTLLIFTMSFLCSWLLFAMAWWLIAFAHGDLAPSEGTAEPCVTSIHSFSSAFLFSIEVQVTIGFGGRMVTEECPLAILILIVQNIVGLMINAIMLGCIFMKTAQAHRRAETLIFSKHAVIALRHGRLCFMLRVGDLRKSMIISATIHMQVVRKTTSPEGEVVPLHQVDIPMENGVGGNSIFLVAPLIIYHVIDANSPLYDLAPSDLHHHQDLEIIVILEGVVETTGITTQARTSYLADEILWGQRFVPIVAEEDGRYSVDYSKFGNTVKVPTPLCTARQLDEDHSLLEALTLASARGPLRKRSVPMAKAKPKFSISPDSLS
T1 sequence (O60706 whole entry): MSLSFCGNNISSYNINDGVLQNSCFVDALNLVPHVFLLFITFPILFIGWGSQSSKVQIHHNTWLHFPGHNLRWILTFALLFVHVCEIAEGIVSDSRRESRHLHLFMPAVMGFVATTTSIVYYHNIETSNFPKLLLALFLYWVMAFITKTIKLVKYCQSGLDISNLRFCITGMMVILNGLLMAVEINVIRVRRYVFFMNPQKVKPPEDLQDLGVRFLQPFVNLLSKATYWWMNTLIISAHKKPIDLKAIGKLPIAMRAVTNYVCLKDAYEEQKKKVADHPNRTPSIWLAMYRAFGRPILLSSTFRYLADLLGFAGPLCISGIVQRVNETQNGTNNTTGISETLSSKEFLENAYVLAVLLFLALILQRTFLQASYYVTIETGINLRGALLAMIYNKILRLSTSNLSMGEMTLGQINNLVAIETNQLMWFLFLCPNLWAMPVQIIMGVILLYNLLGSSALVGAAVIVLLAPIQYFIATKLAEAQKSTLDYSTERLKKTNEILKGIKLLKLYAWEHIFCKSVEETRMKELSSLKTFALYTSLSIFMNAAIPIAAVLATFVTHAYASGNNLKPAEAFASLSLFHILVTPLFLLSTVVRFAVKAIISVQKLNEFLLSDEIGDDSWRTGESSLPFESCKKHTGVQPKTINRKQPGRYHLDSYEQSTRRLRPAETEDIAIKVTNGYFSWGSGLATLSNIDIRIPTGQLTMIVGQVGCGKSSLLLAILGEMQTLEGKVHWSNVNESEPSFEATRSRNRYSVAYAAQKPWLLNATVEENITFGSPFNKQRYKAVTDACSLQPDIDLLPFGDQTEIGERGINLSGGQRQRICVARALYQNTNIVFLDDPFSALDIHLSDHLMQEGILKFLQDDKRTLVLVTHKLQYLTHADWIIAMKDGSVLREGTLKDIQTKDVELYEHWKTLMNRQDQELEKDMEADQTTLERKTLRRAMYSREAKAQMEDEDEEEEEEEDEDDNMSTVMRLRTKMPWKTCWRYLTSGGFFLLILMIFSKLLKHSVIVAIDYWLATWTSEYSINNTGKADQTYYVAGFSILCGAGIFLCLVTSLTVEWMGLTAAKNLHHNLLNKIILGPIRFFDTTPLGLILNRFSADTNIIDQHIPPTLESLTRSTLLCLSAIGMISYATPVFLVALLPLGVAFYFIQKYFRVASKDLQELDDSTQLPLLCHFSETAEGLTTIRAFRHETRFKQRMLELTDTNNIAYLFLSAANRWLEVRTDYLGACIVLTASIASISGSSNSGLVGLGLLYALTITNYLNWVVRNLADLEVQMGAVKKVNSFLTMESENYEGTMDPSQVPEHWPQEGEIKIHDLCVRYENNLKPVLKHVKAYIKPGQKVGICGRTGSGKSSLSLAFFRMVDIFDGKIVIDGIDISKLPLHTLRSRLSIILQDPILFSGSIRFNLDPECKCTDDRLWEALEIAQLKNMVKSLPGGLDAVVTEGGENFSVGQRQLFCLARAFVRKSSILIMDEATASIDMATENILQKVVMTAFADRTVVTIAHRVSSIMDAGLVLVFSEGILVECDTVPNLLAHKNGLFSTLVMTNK
In short: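 Spontaneously contracting detrusor strips were taken from near the trigonal region of Landrace pig bladder. Increasing concentrations of test agent were applied, and the reduction in area under the curve (AUC) of the spontaneous contractions was measured.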

[2] = biological target: T1, Sulfonylurea receptor 2, Kir6.2; assay: (§1) Activity against pig bladder KATP channel opening assessed as ability to relax field-stimulated pig detrusor; type: functional, Sus scrofa; settings: target entry is the homologue from another species
[3] = biological target: T1, Sulfonylurea receptor 2, Kir6.2; assay: (§2) Ability to open human urinary bladder Kir6.2 channel containing SUR2B in Ltk cells by FLIPR assay; type: functional, cell-based
In short: (§3)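 Ltk- cells stably transfected with the Kir6.2/SUR2B exon 17- splice variant. Membrane potential was followed with DiBAC dye in a 96-well cell-based kinetic fluorescence (FLIPR) assay. The highest concentration tested was 10 µM. Each compound's maximal fluorescence response was expressed as % of the response to the reference opener.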

[4] = biological target: T2, Sulfonylurea receptor 2, Kir6.2 (Homo sapiens) (UniProt Q14654+O60706); assay: Activity against pig bladder KATP channel opening assessed as ability to relax field-stimulated pig detrusor relative to P1075; type: functional; settings: Sus scrofa; target entry is the homologue from another species
[5] = biological target: T2, Sulfonylurea receptor 2, Kir6.2 (Homo sapiens); assay: Activity against pig bladder KATP channel opening assessed as ability to relax spontaneous bladder contraction relative to P1075; type: functional; settings: Sus scrofa; target entry is the homologue from another species
[6] = biological target: T2, Sulfonylurea receptor 2, Kir6.2 (Homo sapiens); assay: Ability to open human urinary bladder Kir6.2 containing SUR2B in Ltk cells by FLIPR assay relative to P1075; type: functional, cell-based; in short: as §3
[7] = biological target: T2, Sulfonylurea receptor 2, Kir6.2 (Homo sapiens); assay: as §1; type: functional; settings: Sus scrofa; filed as agonist; target entry is the homologue from another species
[8] = biological target: T2, Sulfonylurea receptor 2, Kir6.2 (Homo sapiens); assay: as §2; type: functional, cell-based; settings: filed as partial agonist; in short: as §3

Row | EC50 [1] | EC50 [2] | EC50 [3] | Efficacy [4] | Efficacy [5] | Efficacy [6] | Activity [7] | Activity [8] | SMILES
1 | 0.0219 µM | 0.0851 µM | 0.0525 µM | – | – | – | – | – | CCC(C)(C)NC(=NC#N)Nc1cccnc1
2 | 0.102 µM | 0.676 µM | 2.34 µM | 94% | 100% | 71% | – | – | CCc1cc(C#N)ccc1Nc1c(N[C@H](C)C(C)(C)C)c(=O)c1=O
3 | – | 0.589 µM | 0.0631 µM | 95% | – | 107% | – | – | O=C1COCC2=C1[C@@H](c1ccc(F)c(Br)c1)C1=C(COC1=O)N2
4 | – | 0.126 µM | 0.0275 µM | 97% | – | 87% | – | – | O=C1COCC2=C1C(c1ccc(F)c(Br)c1)C1=C(O)COCC1=N2 (stereo unspecified)
5 | – | 0.955 µM | – | – | – | – | – | – | CC[C@H]1OC(O)=C2C1=NC1=C(C(=O)CSC1)[C@H]2c1ccc(F)c(Br)c1
6 | – | – | – | 99% | 100% | 101% | – | – | CCC(C)(C)/N=C(\NC#N)Nc1cccnc1
7 | – | – | – | 99% | 100% | 100% | – | – | C[C@](O)(C(=O)Nc1ccc(C(=O)c2ccccc2)cc1)C(F)(F)F
8 | – | 0.794 µM | 0.155 µM | – | – | – | – | – | CCC[C@H]1OC(O)=C2C1=NC1=C(C(=O)COC1)[C@H]2c1ccc(F)c(Br)c1 (racemic) [listing 1 of 2 here]
9 | – | 0.49 µM | 0.0955 µM | – | – | – | – | – | CC[C@H]1OC(O)=C2C1=NC1=C(C(=O)COC1)[C@H]2c1ccc(F)c(Br)c1 (racemic) [listing 1 of 2 here]
10 | – | – | – | 90% | – | 36% | Agonist | Partial agonist | CCC[C@H]1OC(O)=C2C1=NC1=C(C(=O)COC1)[C@H]2c1ccc(F)c(Br)c1 (racemic) [listing 2 of 2 here]
11 | – | – | – | 88% | – | 40% | Agonist | Partial agonist | CC[C@H]1OC(O)=C2C1=NC1=C(C(=O)COC1)[C@H]2c1ccc(F)c(Br)c1 (racemic) [listing 2 of 2 here]
12 | – | – | – | – | – | 58% | – | Partial agonist | CC[C@H]1OCC(O)=C2C1=NC1=C(C(=O)COC1)[C@H]2c1ccc(Cl)c(Cl)c1 (racemic)
13 | – | – | – | – | – | 30% | – | Partial agonist | CC[C@H]1OCC(O)=C2C1=NC1=C(C(=O)COC1)[C@H]2c1ccc(F)c(Br)c1 (racemic)
14 | – | – | – | – | – | 30% | – | Partial agonist | CC[C@H]1OCC(O)=C2C1=NC1=C(C(=O)COC1)[C@H]2c1ccc(F)c(Cl)c1 (racemic)
15 | – | 1.2 µM | > 10 µM | 97% | – | – | – | – | CC(C)[C@@H]1OC(O)=C2C1=NC1=C(C(=O)COC1)[C@H]2c1ccc(F)c(Br)c1 (relative stereo)
16 | – | 0.891 µM | 0.102 µM | – | – | – | – | – | CC[C@H]1OC(O)=C2C1=NC1=C(C(=O)CSC1)[C@H]2c1ccc(F)c(Br)c1 (relative stereo) [listing 1 of 2 here]
17 | – | 0.129 µM | 0.0275 µM | 74% | – | 83% | – | – | CC(C)C[C@@H]1OC(O)=C2C1=NC1=C(C(=O)COC1)[C@H]2c1ccc(F)c(Br)c1 (relative stereo)
18 | – | 1.29 µM | 0.257 µM | 91% | – | 68% | – | – | O=C1COCC2=C1[C@@H](c1ccc(F)c(Br)c1)C1=C(O)O[C@@H](c3ccccc3)C1=N2 (relative stereo)
19 | – | – | – | 100% | – | 15% | Agonist | Partial agonist | CC[C@H]1OC(O)=C2C1=NC1=C(C(=O)CSC1)[C@H]2c1ccc(F)c(Br)c1 (relative stereo) [listing 2 of 2 here]
20 | – | – | – | 99% | 100% | 83% | – | – | CC1(C)Oc2ccc(C#N)cc2[C@H](N2CCCC2=O)[C@H]1O (single isomer, unassigned)
21 | 0.000676 µM | 0.214 µM | 0.0372 µM | – | – | – | – | – | O=C1COCC2=C1C(c1ccc(F)c(Br)c1)C1=C(O)OCC1=N2 (stereo in doubt; 6b) [listing 1 of 2 here]
22 | – | – | – | 88% | 100% | 101% | – | – | O=C1COCC2=C1C(c1ccc(F)c(Br)c1)C1=C(O)OCC1=N2 (stereo in doubt; 6b) [listing 2 of 2 here]
23 | – | – | – | – | – | 17% | – | Partial agonist | C[C@@H]1OCC2=C(C1=O)[C@@H](c1ccc(F)c(Br)c1)C1=C(O)OCC1=N2 (stereo in doubt; 7a)

Row | EC50 [1] | EC50 [2] | EC50 [3] | Efficacy [4] | Efficacy [5] | Efficacy [6] | Activity [7] | Activity [8] | SMILES
24 | – | – | – | – | – | 15% | – | Partial agonist | C[C@@H]1OCC2=C(C1=O)[C@H](c1ccc(F)c(Br)c1)C1=C(O)OCC1=N2 (stereo in doubt; 8a)
25 | – | – | – | – | – | 16% | – | Partial agonist | C[C@@H]1OCC2=C(C1=O)[C@H](c1ccc(F)c(Br)c1)C1=C(O)OCC1=N2 (stereo in doubt; 8b)
26 | – | 2.69 µM | 0.776 µM | – | – | – | – | – | CC[C@@H]1OCC2=C(C1=O)[C@@H](c1ccc(F)c(Br)c1)C1=C(O)OCC1=N2 (stereo in doubt; 10a)
27 | – | 0.891 µM | 1.38 µM | – | – | – | – | – | CC[C@@H]1OCC2=C(C1=O)[C@@H](c1ccc(F)c(Br)c1)C1=C(O)OCC1=N2 (stereo in doubt; 10b)
28 | – | 0.0355 µM | 0.000912 µM | – | – | – | – | – | C[C@@H]1OC(O)=C2C1=NC1=C(C(=O)COC1)[C@H]2c1ccc(F)c(Br)c1 (stereo in doubt; 17a)
29 | – | 2.95 µM | 7.24 µM | – | – | – | – | – | CC[C@H]1OC(O)=C2C1=NC1=C(C(=O)COC1)[C@H]2c1ccc(F)c(Br)c1 (stereo in doubt; 21a)
30 | 0.0191 µM | 0.282 µM | 0.17 µM | – | – | – | – | – | CC[C@H]1OC(O)=C2C1=NC1=C(C(=O)COC1)[C@H]2c1ccc(F)c(Br)c1 (stereo in doubt; 21b) [listing 1 of 2 here]
31 | – | – | – | 77% | 96% | 46% | – | Partial agonist | CC[C@H]1OC(O)=C2C1=NC1=C(C(=O)COC1)[C@H]2c1ccc(F)c(Br)c1 (stereo in doubt; 21b) [listing 2 of 2 here]
32 | – | – | – | 34% | 99% | 45% | – | Partial agonist | CCC[C@H]1OC(O)=C2C1=NC1=C(C(=O)COC1)[C@H]2c1ccc(F)c(Br)c1 (stereo in doubt; 23b)
33 | 0.331 µM | 1.66 µM | 0.851 µM | – | – | – | – | – | CCCC[C@H]1OC(O)=C2C1=NC1=C(C(=O)COC1)[C@H]2c1ccc(F)c(Br)c1 (stereo in doubt; 29b) [listing 1 of 2 here]
34 | – | – | – | 51% | 100% | 68% | – | – | CCCC[C@H]1OC(O)=C2C1=NC1=C(C(=O)COC1)[C@H]2c1ccc(F)c(Br)c1 (stereo in doubt; 29b) [listing 2 of 2 here]
35 | – | 0.102 µM | 10 µM | – | – | – | – | – | CC(C)C[C@H]1OC(O)=C2C1=NC1=C(C(=O)COC1)[C@H]2c1ccc(F)c(Br)c1 (stereo in doubt; 31b)
36 | – | – | – | – | – | 34% | – | Partial agonist | CC[C@H]1OC(O)=C2C1=NC1=C(C(=O)C(C)(C)OC1)[C@H]2c1ccc(F)c(Br)c1 (stereo in doubt; 36b)
37 | – | 0.129 µM | 0.0912 µM | – | – | – | – | – | CCC[C@H]1OC(O)=C2C1=NC1=C(C(=O)COC1)[C@H]2c1ccc(F)c(Cl)c1 (stereo in doubt; 39b) [listing 1 of 2 here]
38 | – | – | – | 66% | – | 39% | – | Partial agonist | CCC[C@H]1OC(O)=C2C1=NC1=C(C(=O)COC1)[C@H]2c1ccc(F)c(Cl)c1 (stereo in doubt; 39b) [listing 2 of 2 here]
39 | – | 0.229 µM | 0.0269 µM | – | – | – | – | – | CCC[C@H]1OC(O)=C2C1=NC1=C(C(=O)COC1)[C@H]2c1ccc(F)c(I)c1 (stereo in doubt; 41b)
40 | 0.129 µM | 2.04 µM | 0.17 µM | – | – | – | – | – | CC[C@H]1OCC(O)=C2C1=NC1=C(C(=O)COC1)[C@H]2c1ccc(F)c(Br)c1 (stereo in doubt; 71a) [listing 1 of 2 here]
41 | – | – | – | 54% | 98% | 40% | – | Partial agonist | CC[C@H]1OCC(O)=C2C1=NC1=C(C(=O)COC1)[C@H]2c1ccc(F)c(Br)c1 (stereo in doubt; 71a) [listing 2 of 2 here]
42 | 0.055 µM | 2.29 µM | 0.17 µM | – | – | – | – | – | CC[C@H]1OCC(O)=C2C1=NC1=C(C(=O)COC1)[C@H]2c1ccc(Cl)c(Cl)c1 (stereo in doubt; 74b) [listing 1 of 2 here]
43 | – | – | – | 41% | 92% | 57% | – | Partial agonist | CC[C@H]1OCC(O)=C2C1=NC1=C(C(=O)COC1)[C@H]2c1ccc(Cl)c(Cl)c1 (stereo in doubt; 74b) [listing 2 of 2 here]
44 | 0.245 µM | 13.5 µM | 0.245 µM | – | – | – | – | – | CC[C@H]1OCC(O)=C2C1=NC1=C(C(=O)COC1)[C@H]2c1ccc(Br)c(Cl)c1 (stereo in doubt; 76b) [listing 1 of 2 here]
45 | – | – | – | 38% | 97% | 37% | – | Partial agonist | CC[C@H]1OCC(O)=C2C1=NC1=C(C(=O)COC1)[C@H]2c1ccc(Br)c(Cl)c1 (stereo in doubt; 76b) [listing 2 of 2 here]
